Among the data in ChEMBL document CHEMBL4513216, “Probing the Open Global Health Chemical Diversity Library for Multistage-Active Starting Points for Next-Generation Antimalarials” (ACS Infect Dis, 2020) are cytotoxicity values, retold here.

The series can be described thus: Toxicity liver stage against HepG2, at 10uM. Type of series: cell-based. On the set-up: test concentration 10 uM, cell line HepG2-A16-CD81EGFP. The note with it: human, HepG2-A16-CD81EGFP cells; read-out: INHIBITION
The procedure, abridged:
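Uninfected HepG2-A16-CD81EGFP cells, 3 × 10^3 per well, 1536-well, plated on prespotted compound at 10 μM final, parasite-free screening media added to match infected plates; puromycin 10 μM positive, DMSO 0.5% negative; run in parallel with 48 h PbLuc assay at 37 °C, 5% CO2; viability by CellTiter-Glo luminescence, normalized to controls.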
With `CC(=O)N1CCC(NC2(Cc3cc(C(C)(C)O)on3)COC2)CC1`, the cytotoxicity at 10 µM is -1.09%.
In the case of `COCCn1c(-c2cccc(OC)c2)cnc1NC(=O)NC1CCCC1`, the cytotoxicity at 10 µM came to 12.3%.
`Cc1nn(C)cc1CN1CCCCCC1c1ccc(Cl)cc1` (stereo unspecified): the cytotoxicity at 10 µM turned out to be 4.93%.
In the case of `CCC(C)CNC(=O)[C@@H]1CCCN1c1nccc(Nc2ccccc2)n1` (stereo partly specified), the cytotoxicity at 10 µM stood at 3.57%.
Consider `Cn1nc(CNC(=O)C2CCCCC2)cc1C1CC1`, for which the cytotoxicity at 10 µM was -4.56%.
As for `CC(C)CCN1C2(CCN(c3ncccn3)C2)c2ccccc2S1(=O)=O` (stereo unspecified), the cytotoxicity at 10 µM came to 1.35%.
The same measure for `COCCN1C[C@@H](C)[C@@]2(COCCN(C(=O)c3ccoc3)C2)C1`: 7.4%; for `Cc1ccc(C)c(-c2[nH]c3ccccc3c2C(=O)O)c1`: 1.55%.
On to `O=C(NCCN1CCNCC1)c1nc2ccccc2c(=O)[nH]1`, for which the cytotoxicity at 10 µM was found to be 8.19%.
`O=C(c1nc(COc2ccc3c(c2)OCO3)no1)N1CCCC1`: the cytotoxicity at 10 µM was found to be 10.3%.
The same measure for `CC(C)C(NC(=O)N1CCN(c2ccc(Cl)cc2)CC1)C(=O)NC1CC1` (stereo unspecified): 23.6%; for `O=C(NCc1ccco1)[C@H]1C[C@H]2OCC[C@H]2N(C(=O)c2ccco2)C1`: 2.79%.
In the case of `Cc1nocc1C(=O)N1CCc2c(CN(C)C(C)C)n[nH]c2C1`, the cytotoxicity at 10 µM is -12.3%.
For `Cc1ccc(CC(=O)N2Cc3nccn3CC(Cn3cccn3)C2)cc1` (stereo unspecified), the cytotoxicity at 10 µM was -10.5%.
In the case of `Cc1cc(NCCCOC(C)C)c2nncn2n1`, the cytotoxicity at 10 µM was determined as 6.17%.
Regarding `COc1cccc(CNCc2ccc(F)c(Cl)c2)c1O`, the cytotoxicity at 10 µM is -13.7%.
As for `Cc1ccc(CN2CCOCC2c2[nH]ncc2C)cn1` (stereo unspecified), the cytotoxicity at 10 µM was found to be 4.52%.
As for `Cc1cccc(C2(CNC(=O)c3ccnc(N(C)C)c3)CCOCC2)c1`, the cytotoxicity at 10 µM amounted to 2.85%.
Turning to `Cc1nn(C)cc1S(=O)(=O)NCC(c1ccccc1Cl)N1CCCC1` (stereo unspecified), the cytotoxicity at 10 µM was -1.29%.
Consider `O=C(c1cncnc1)N1CCCC(c2nccs2)C1` (stereo unspecified), for which the cytotoxicity at 10 µM is 6.55%.
In the case of `Cc1cc(C)n(C2CCN(Cc3nc4ccccc4n3C)CC2)n1`, the cytotoxicity at 10 µM turned out to be 1.64%.
The same measure for `O=C(NCc1ccccn1)c1cncc(C2CCCN2)n1` (stereo unspecified): 3.6%; for `O=C(c1cc[nH]n1)N1CCCC1c1ccccn1` (stereo unspecified): -22.5%; for `O=S(=O)(c1ccc(F)cc1)N1CCCC(c2nccs2)C1` (stereo unspecified): -6.74%.
As to `CN1CCc2nc(C3CCCCN3Cc3ccccc3Cl)ncc2C1` (stereo unspecified), the cytotoxicity at 10 µM was -27.7%.
In the case of `Cc1cccc(-c2cccc(CC3(C(=O)O)CCOCC3)c2)c1`, the cytotoxicity at 10 µM was -25.7%.
As for `CN1CCC(c2cncc(N(C)C)n2)CC1`, the cytotoxicity at 10 µM was -11.5%.
Next, `O=C1NCCCCC1Sc1ccccc1F` (stereo unspecified): 9.43%; `O=C(Cn1nnn(-c2cccs2)c1=O)NCC1CCOC1` (stereo unspecified): -40.4%.
Next, `CC(=O)N1CCCC1C(=O)N1CCC(=Cc2cccc(F)c2)CC1` (stereo unspecified): 3.5%; `CCOC(C)C(=O)NS(=O)(=O)c1cccc2cc(C)cnc12` (stereo unspecified): -3.14%; `COc1cc(OC)cc(N2CCC(NCc3cc[nH]n3)C2)c1` (stereo unspecified): 2.55%.
As to `O=C(O)c1cnc2c(cnn2C2CCCC2)c1`, the cytotoxicity at 10 µM was -8.23%.
Next, `CCCNC(=O)Cc1c(C)nc2c(c1C)c(=O)[nH]n2C`: 11.4%; `COc1ccc(F)cc1CSCC(=O)N(C)CCC#N`: -2.32%; `CCOCCNC(=O)c1ccn(S(=O)(=O)c2ccc(C)cc2)c1`: -3.18%.
As to `O=C(C(C1CC1)C1CC1)N1CCC(n2ccnn2)CC1`, the cytotoxicity at 10 µM is -45.7%.
Turning to `NC(=O)Nc1cccc(C(=O)N(Cc2ccc(F)cc2)C2CC2)c1`, the cytotoxicity at 10 µM is -10.1%.
Take `O=S(=O)(NC1CC1)c1cccc(Br)c1`: the cytotoxicity at 10 µM is -3.52%.
As for `CCC(C)N(C)S(=O)(=O)c1ccc(CCNC(C)=O)s1` (stereo unspecified), the cytotoxicity at 10 µM was -3.45%.
With `CCC1CN(Cc2ccccc2)CCN1Cc1nnc(C2CCC2)o1` (stereo unspecified), the cytotoxicity at 10 µM is -11.2%.
Regarding `CN(C)C(C)(C)CNC(=O)C(C)(C)c1ccccc1F`, the cytotoxicity at 10 µM was -11.2%.
Next, `Cc1cccc(C(=O)N2C[C@@H]3OCCN(CCN4CCCC4)[C@@H]3C2)n1`: -65%; `CC1=N[C@@]2(CC[C@@H]3CN(C(=O)NCCc4ccccc4)C[C@@H]32)C(=O)N1`: -75.4%; `CS(=O)(=O)NC[C@]12COC[C@H]1CN(C(=O)C1CCCCC1)C2`: 3.34%.
On to `O=C(NCC1CC1)C1=NOC2(CCN(S(=O)(=O)c3cccs3)C2)C1` (stereo unspecified), for which the cytotoxicity at 10 µM was 0.693%.
Take `CCCOc1cccc(-c2nc3c([nH]2)CCNC3)c1`: the cytotoxicity at 10 µM is -3.38%.
As to `COc1ccc2c(c1)C(C(=O)N(C)CCn1ccnc1C)CC(=O)N2` (stereo unspecified), the cytotoxicity at 10 µM was -44.8%.
For `CCSCC(C)NCc1cc(-c2ccco2)on1` (stereo unspecified), the cytotoxicity at 10 µM came out at 1.29%.
Turning to `Cc1cc(C)cc(C(C(=O)O)N(C)CCCN2CCOCC2)c1` (stereo unspecified), the cytotoxicity at 10 µM worked out at 6.03%.
Turning to `O=C(C1COc2ccccc2O1)N1Cc2cnn(CCO)c2C1` (stereo unspecified), the cytotoxicity at 10 µM is -3.12%.
As for `CSc1cccc(NC(=O)N2CCCC(CNC(=O)c3ccco3)C2)c1` (stereo unspecified), the cytotoxicity at 10 µM is -2.4%.
As for `Cc1ccc(-c2ccnc(N[C@H]3COC[C@@H]3N3CCCCC3)n2)c(C)n1`, the cytotoxicity at 10 µM worked out at 3.46%.
For `C[C@@H]1CN(C(=O)CCc2nncn2C)C[C@@]1(O)C1CCC1`, the cytotoxicity at 10 µM was -4.97%.
For `CN(C)CCN(C)C[C@@H]1CN(Cc2cccc(O)c2)C[C@@H]1CO`, the cytotoxicity at 10 µM worked out at 0.972%.
In the case of `COCCn1ccnc1C1CCN(C(=O)C(O)c2ccc(F)cc2)CC1` (stereo unspecified), the cytotoxicity at 10 µM was 1.73%.
Next, `Cc1[nH]c(-c2ccccc2)nc1C(=O)N1CCc2[nH]cnc2C1C(=O)O` (stereo unspecified): 2.43%.
Next, `O=C1OC2(CCNCC2)CN1CC(=O)N1CCC1c1cccs1` (stereo unspecified): 4.35%.
As for `COCCN(C/C=C/c1ccccc1)Cc1ncc[nH]1`, the cytotoxicity at 10 µM is 7.8%.
Consider `Oc1cc(CNCCN2CCCCC2)nc2c(F)cccc12`, for which the cytotoxicity at 10 µM was -1.16%.
Regarding `Cc1ccc2nc(-c3cnc(N)nc3)cc(C(=O)N(C)C)c2c1`, the cytotoxicity at 10 µM is 14%.
Next, `O=C(NCc1nnc2n1CCC2)c1cn(-c2ccccc2)nn1`: -2.4%; `CC(C)[C@@H]1CN(Cc2cnc(C3CCCCC3)nc2)C[C@H]1C(=O)O`: -6.46%; `COc1cccc(OCC2CCCN(C(=O)c3ncc(F)cc3F)C2)c1` (stereo unspecified): 6.35%.
As to `CCc1noc(CN(CC)C(=O)CC2C(=O)NCCN2CC(C)(C)C)n1` (stereo unspecified), the cytotoxicity at 10 µM worked out at 1.83%.
For the molecule `CN1CCN(CCCNS(=O)(=O)Cc2ccccc2F)CC1`, the cytotoxicity at 10 µM is -11.1%.
In the case of `COC[C@@]12CC[C@@H](N3CCOCC3)C[C@H]1CCN(c1ncccc1Cl)C2`, the cytotoxicity at 10 µM is -13.2%.
As to `Cc1nc(N2CCN(C)CC2)ncc1C(=O)N1CCC(O)(CO)CC1`, the cytotoxicity at 10 µM is -0.395%.
As to `Cc1cc(N2CCC3(CCC(=O)N(CC4CC4)C3)CC2)nc(N)n1`, the cytotoxicity at 10 µM is 6.92%.
For `CC(C)(C)c1ccn(C2(C(=O)O)CCN(c3nccc(N)n3)CC2)n1`, the cytotoxicity at 10 µM was -6.69%.
In the case of `Cn1cc(C(=O)Nc2cc(F)ccc2OCC2CCCO2)ccc1=O` (stereo unspecified), the cytotoxicity at 10 µM is -7.09%.
On to `COC(=O)c1cc(C(=O)N2CCCCC2C)n(-c2ccccc2)n1` (stereo unspecified), for which the cytotoxicity at 10 µM was -13.7%.
For the molecule `CCOc1ccc(NC(=O)NCc2cccnc2OCC)cc1`, the cytotoxicity at 10 µM is -8.67%.
Next, `O=C(c1ccc2cc[nH]c2c1)N1CCCN(Cc2cscn2)CC1`: -31.7%; `Cc1noc(C)c1C(=O)NCC(C)N1CCc2ccccc21` (stereo unspecified): -17.2%.
As for `CCn1cc(C(=O)N2CCCC(c3noc(C)n3)C2)cn1` (stereo unspecified), the cytotoxicity at 10 µM is 2.17%.
In the case of `CCn1cc(CN2CCCN(C(=O)c3ccccc3OC)CC2)cn1`, the cytotoxicity at 10 µM was -11.4%.
On to `Cn1cnnc1C1CCCN(C(=O)c2ccccn2)C1` (stereo unspecified), for which the cytotoxicity at 10 µM was -8.31%.
In the case of `CCn1cc(CN2CCCN(C(=O)c3cccn3C)CC2)cn1`, the cytotoxicity at 10 µM is -5.85%.
Take `c1cnn(CC2CCCN2Cc2nc(-c3ccoc3)no2)c1` (stereo unspecified): the cytotoxicity at 10 µM is -7.07%.
Next, `COC(=O)C(c1cc(F)ccc1F)N(C)C(=O)c1csnn1` (stereo unspecified): 0.144%; `CC(NC(=O)NCc1ccc(Cl)cc1)c1ccccn1` (stereo unspecified): 3.42%.
On to `Cc1nc(C2CCCN(C(=O)c3ccc(N4CCCC4)nc3)C2)no1` (stereo unspecified), for which the cytotoxicity at 10 µM was -3.06%.
On to `CC(C)(CO)NCc1ccc(OCc2ccc3c(c2)OCCO3)cc1`, for which the cytotoxicity at 10 µM turned out to be 4.12%.
Turning to `CCC(=O)N1CCC2(CC1)C(=O)N(C)CCN2Cc1csc(C)n1`, the cytotoxicity at 10 µM amounted to 5.59%.
For the molecule `Cn1cc(CN2CCC3(CC2)CC(Nc2nccs2)CO3)cn1` (stereo unspecified), the cytotoxicity at 10 µM is -79.6%.
For `CCc1ncnc2c1CCN(Cc1cccs1)CC2`, the cytotoxicity at 10 µM amounted to 4.98%.
For the molecule `O=C(C1CCOCC1)N1C[C@H]2CCC[C@@]2(COc2ccccn2)C1`, the cytotoxicity at 10 µM was -0.587%.
For the molecule `O=C(c1cnccn1)N1CCOC2(CCN(Cc3ccsc3)CC2)C1`, the cytotoxicity at 10 µM is -4.45%.
The same measure for `Cc1nn(C)c(Cl)c1CNCc1cccnc1N1CCN(C)CC1`: -9%.
Consider `Cc1ccc(CN2CCc3ncnc(-c4ccc(F)cc4)c3CC2)o1`, for which the cytotoxicity at 10 µM was -9.49%.
`CO[C@@H]1CCN(S(=O)(=O)c2cccs2)[C@H]1Cc1cccnc1`: the cytotoxicity at 10 µM is -80.3%.
As to `Cc1ccc(Cc2cnc(C3CCNCC3)cn2)cc1`, the cytotoxicity at 10 µM is -31.2%.
The same measure for `O=C(NCCn1nc(C2CCNC2)c2cccnc21)C1CCC1` (stereo unspecified): -7.87%; for `CC(C)COC[C@@H]1CC[C@H]2[C@H](CCN2C(=O)c2ccncc2F)O1`: -0.58%; for `CNC(=O)[C@H]1C[C@H]2CN(C(=O)Nc3ccc(F)cc3)C[C@@H]1O2`: 3.28%.
